Consider 31 molecules from ChEMBL document CHEMBL5576155, “Expanding the chemical space of ester of quinoxaline-7-carboxylate 1,4-di-N-oxide derivatives as potential antitubercular agents” (RSC Med Chem, 2024).

The subject of data set [1] is Mycobacterium tuberculosis. Kind of data set: Antitubercular activity against Mycobacterium tuberculosis H37Rv assessed as reduction in microbial growth by MABA. In kind it is functional. In short, it runs like this:
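M. tuberculosis H37Rv tested in vitro by modified Alamar blue microplate assay (MABA), with rifampicin and isoniazid as reference drugs. MIC was the lowest drug concentration giving 90% inhibition. Triplicate independent experiments.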

Data set [2] relates to Mycobacterium tuberculosis. Kind of data set: Antitubercular activity against Mycobacterium tuberculosis H37Rv assessed as reduction in microbial growth incubated for 10 days under anaerobic condition followed by 28 hrs incubation with aerobic condition further incubated 7 days at 5 % CO2 condition by low-oxygen recovery assay. Particulars: time 436 hrs. Type of data set: functional.

Data set [3] can be described thus: Cytotoxicity against mouse J774.2 cells assessed as reduction in cell viability by MTT assay. Type of data set: toxicity, cell-based. In short, it runs like this:
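Murine macrophage J774.2 grown in RPMI 1640 with 10% FBS, 1% MEM-NEAA and 100 U mL−1 antibiotic–antifungal, at 37 °C, 5% CO2, humidified. Cells washed and plated at 1 × 10^5 per well. Serial-dilution dose–response run in triplicate, with 0.1% DMSO as negative control. Viability read by MTT colorimetric assay. CC50 derived from the dose–response.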

Data set [4] is described as follows: Selectivity index, ratio of CC50 for cytotoxicity against mouse J774.2 cell to MIC for antibacterial activity against Mycobacterium tuberculosis H37Rv. Type of data set: toxicity. Conditions: J774.2 cells, read-out: Selectivity Index. The method in brief: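 CC50 was measured in murine macrophage J774.2 cells grown in RPMI 1640 with 10% FBS, 1% MEM-NEAA and antibiotic–antifungal mix at 37 °C, 5% CO2. 1 × 10^5 cells per well received serial dilutions in triplicate, with 0.1% DMSO as negative control. Viability was read by MTT. SI is CC50 over the MABA MIC against H37Rv.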

In the case of `CCOC(=O)c1ccc2c(c1)[n+]([O-])c(C(=O)c1cccs1)c(C(F)(F)F)[n+]2[O-]`, the minimal inhibitory concentration (MIC) worked out at 0.24 µM in data set [1] and 0.51 µM in data set [2].

As to `CC(=O)c1c(C(F)(F)F)[n+]([O-])c2ccc(C(=O)OCC(C)C)cc2[n+]1[O-]`, the MIC in data set [1] amounted to 0.7 µM; in data set [2], 0.94 µM. The CC50 in data set [3] amounted to 25.4 µM. Besides, the selectivity ratio in data set [4] stood at 10.2.

In the case of `Cc1ccc(NC(=O)c2c(C)[n+]([O-])c3cc(C(=O)OCC(C)C)ccc3[n+]2[O-])c(C)c1`, the MIC in data set [1] and in data set [2] was more than 118 µM in each case. Moreover, the CC50 in data set [3] is more than 200 µM. Also, the selectivity ratio in data set [4] was determined as 10.2.

Consider `CCCCOC(=O)c1ccc2c(c1)[n+]([O-])c(C(=O)OCc1ccccc1)c(C)[n+]2[O-]`, for which the minimum inhibitory concentration (MIC) in data set [1] was found to be 0.59 µM; in data set [2], 1.73 µM. Also, the CC50 in data set [3] is more than 200 µM. The selectivity ratio in data set [4] came out at 10.2.

With `CCCCOC(=O)c1ccc2c(c1)[n+]([O-])c(C(=O)OC)c(C)[n+]2[O-]`, the MIC worked out at 0.87 µM in data set [1] and 5.24 µM in data set [2]. For the same molecule, the CC50 in data set [3] was determined as 46.2 µM. Further, the selectivity ratio in data set [4] was 10.2.

In the case of `CC(C)OC(=O)c1ccc2c(c1)[n+]([O-])c(C(=O)c1cccs1)c(C(F)(F)F)[n+]2[O-]`, the MIC in data set [1] worked out at 0.19 µM; in data set [2], 0.54 µM.

As to `CCCCOC(=O)c1ccc2c(c1)[n+]([O-])c(C(=O)OCC)c(C)[n+]2[O-]`, the figures for the MIC in data set [1] and in data set [2] were 1.38 µM and 6.24 µM, respectively. Also, the CC50 in data set [3] was more than 200 µM. Besides, the selectivity ratio in data set [4] came out at 10.2.

Consider `CCCCOC(=O)c1ccc2c(c1)[n+]([O-])c(C(C)=O)c(C(F)(F)F)[n+]2[O-]`, for which the MIC in data set [1] was found to be 0.62 µM; in data set [2], 0.97 µM. The CC50 in data set [3] is more than 200 µM. The selectivity ratio in data set [4] stood at 10.2.

Turning to `CCCCOC(=O)c1ccc2c(c1)[n+]([O-])c(C(=O)OCC)c(C(F)(F)F)[n+]2[O-]`, the MIC was determined as 0.57 µM in data set [1] and 0.87 µM in data set [2]. Besides, in data set [3], the CC50 is more than 200 µM. In addition, in data set [4], the selectivity ratio is 10.2.

On to `Cc1c(C(=O)Nc2ccccc2)[n+]([O-])c2cc(C(=O)OCC(C)C)ccc2[n+]1[O-]`, for which the values for the MIC in data set [1] and in data set [2] were 2.56 µM and 2.73 µM, respectively. For the same molecule, in data set [3], the CC50 is more than 200 µM. Besides, the selectivity ratio in data set [4] is 10.2.

`CC(C)COC(=O)c1ccc2c(c1)[n+]([O-])c(C(=O)c1ccco1)c(C(F)(F)F)[n+]2[O-]`: the figures for the MIC in data set [1] and in data set [2] were 0.68 µM and 1.65 µM, respectively. The CC50 in data set [3] was determined as 81.8 µM. Further, in data set [4], the selectivity ratio was found to be 10.2.

With `Cc1c(C(=O)c2ccccc2)[n+]([O-])c2cc(C(=O)OCC(C)C)ccc2[n+]1[O-]`, the MIC in data set [1] worked out at 0.95 µM; in data set [2] it was 2.68 µM. For the same molecule, in data set [3], the CC50 worked out at 34.2 µM. For the same molecule, the selectivity ratio in data set [4] was found to be 10.2.

Take `CCCCOC(=O)c1ccc2c(c1)[n+]([O-])c(C(=O)Nc1ccccc1)c(-c1ccccc1)[n+]2[O-]`: the results for the MIC in data set [1] and in data set [2] were 3.3 µM and 9.74 µM, respectively. The CC50 in data set [3] was determined as 44.1 µM. Further, in data set [4], the selectivity ratio amounted to 10.2.

Regarding `CC(C)COC(=O)c1ccc2c(c1)[n+]([O-])c(C(=O)c1ccccc1)c(C(F)(F)F)[n+]2[O-]`, the results for the MIC in data set [1] and in data set [2] were 0.53 µM and 0.92 µM, respectively.

For `CC(C)COC(=O)c1ccc2c(c1)[n+]([O-])c(C(=O)Nc1ccccc1)c(-c1ccccc1)[n+]2[O-]`, the MIC in data set [1] is 0.57 µM; in data set [2], 1.49 µM. Further, the CC50 in data set [3] is more than 200 µM. Besides, the selectivity ratio in data set [4] amounted to 10.2.

As to `CCCCOC(=O)c1ccc2c(c1)[n+]([O-])c(C(=O)c1cccs1)c(C(F)(F)F)[n+]2[O-]`, the figures for the MIC in data set [1] and in data set [2] were 0.57 µM and 0.86 µM, respectively.

For the molecule `CCCCOC(=O)c1ccc2c(c1)[n+]([O-])c(C(=O)OC(C)(C)C)c(C)[n+]2[O-]`, the minimum inhibitory concentration (MIC) was 14.7 µM in data set [1] and 128 µM in data set [2]. For the same molecule, the CC50 in data set [3] is more than 200 µM. The selectivity ratio in data set [4] is 10.2.

For the molecule `CC(C)COC(=O)c1ccc2c(c1)[n+]([O-])c(C(=O)c1cccs1)c(C(F)(F)F)[n+]2[O-]`, the MIC in data set [1] came out at 0.55 µM; in data set [2] it was 0.77 µM. The CC50 in data set [3] was 43.9 µM. The selectivity ratio in data set [4] is 10.2.

As to `CCCCOC(=O)c1ccc2c(c1)[n+]([O-])c(C(=O)Nc1ccc(Cl)cc1)c(C)[n+]2[O-]`, the MIC in data set [1] and in data set [2] was more than 117 µM in each case. The 50% cytotoxic concentration (CC50) in data set [3] was 50.3 µM. Moreover, in data set [4], the selectivity ratio is 10.2.

As to `CC(C)COC(=O)c1ccc2c(c1)[n+]([O-])c(C(=O)c1ccc3ccccc3c1)c(C(F)(F)F)[n+]2[O-]`, the minimum inhibitory concentration (MIC) in data set [1] is 1.38 µM; in data set [2], 2.33 µM.

As to `COC(=O)c1c(C)[n+]([O-])c2ccc(C(=O)OCC(C)C)cc2[n+]1[O-]`, the MIC in data set [1] was 0.84 µM; in data set [2] it was 2.01 µM.

Turning to `CC(=O)c1c(C)[n+]([O-])c2ccc(C(=O)OCC(C)C)cc2[n+]1[O-]`, the MIC is 0.94 µM in data set [1] and 1.82 µM in data set [2]. In data set [3], the CC50 was found to be 87.2 µM. For the same molecule, the selectivity ratio in data set [4] came out at 10.2.

Turning to `CCCCOC(=O)c1ccc2c(c1)[n+]([O-])c(C(=O)c1ccc3ccccc3c1)c(C(F)(F)F)[n+]2[O-]`, the results for the minimum inhibitory concentration (MIC) in data set [1] and in data set [2] were 1.07 µM and 3.04 µM, respectively. Moreover, the CC50 in data set [3] was more than 200 µM. Moreover, the selectivity ratio in data set [4] was 10.2.

Regarding `CCCCOC(=O)c1ccc2c(c1)[n+]([O-])c(C(=O)c1ccccc1)c(C(F)(F)F)[n+]2[O-]`, the figures for the MIC in data set [1] and in data set [2] were 0.53 µM and 0.88 µM, respectively. In addition, the CC50 in data set [3] stood at 48.4 µM. The selectivity ratio in data set [4] was 10.2.

In the case of `Cc1ccc(NC(=O)c2c(C)[n+]([O-])c3ccc(C(=O)OCC(C)C)cc3[n+]2[O-])c(C)c1`, the MIC in data set [1] is 19.7 µM; in data set [2], 12.3 µM. Besides, in data set [3], the CC50 was more than 200 µM. Besides, the selectivity ratio in data set [4] was 10.2.

Regarding `Cc1c(C(=O)Nc2ccc(Cl)cc2)[n+]([O-])c2cc(C(=O)OCC(C)C)ccc2[n+]1[O-]`, the MIC in data set [1] amounted to 1.63 µM; in data set [2], 1.86 µM.

With `CCCCOC(=O)c1ccc2c(c1)[n+]([O-])c(C(=O)Nc1ccc(C)cc1C)c(C)[n+]2[O-]`, the MIC in data set [1] and in data set [2] was more than 118 µM each time.

On to `CCCCOC(=O)c1ccc2c(c1)[n+]([O-])c(C(C)=O)c(C)[n+]2[O-]`, for which the MIC in data set [1] was determined as 0.88 µM; in data set [2], 2.3 µM. Further, the CC50 in data set [3] came out at 58.4 µM. Besides, the selectivity ratio in data set [4] is 10.2.

On to `CCCCOC(=O)c1ccc2c(c1)[n+]([O-])c(C(=O)c1ccccc1)c(C)[n+]2[O-]`, for which the MIC in data set [1] amounted to 1.95 µM; in data set [2] it was 5.37 µM. Besides, the CC50 in data set [3] is 17.7 µM. Further, the selectivity ratio in data set [4] turned out to be 10.2.

Consider `NNC(=O)c1ccncc1` [ISONIAZID], for which the minimal inhibitory concentration (MIC) in data set [1] is 2.92 µM; in data set [2], more than 933 µM.

As for `CO[C@H]1/C=C/O[C@@]2(C)Oc3c(C)c(O)c4c(O)c(c(/C=N/N5CCN(C)CC5)c(O)c4c3C2=O)NC(=O)/C(C)=C\C=C\[C@H](C)[C@H](O)[C@@H](C)[C@@H](O)[C@@H](C)[C@H](OC(C)=O)[C@@H]1C` [RIFAMPIN], the MIC in data set [1] was determined as 0.02 µM; in data set [2] it was 0.06 µM.
